Measurements from ChEMBL document CHEMBL4007414, “Design, Synthesis, Structure-Activity Relationship Studies, and Three-Dimensional Quantitative Structure-Activity Relationship (3D-QSAR) Modeling of a Series of O-Biphenyl Carbamates as Dual Modulators of Dopamine D3 Receptor and Fatty Acid Amide Hydrolase” (J Med Chem, 2017).
Activity calls are given as the source filed them. The rule behind the calls is not given here.

What was measured:
D(3) dopamine receptor [1] = target: T1, D(3) dopamine receptor (Homo sapiens, UniProt P35462); assay: Agonist activity at recombinant human dopamine D3 receptor expressed in CHO-K1 cells assessed as […] in cAMP accumulation after 30 mins by HTRF assay relative to dopamine; assay type: functional, cell-based
[2] = target: T2, Fatty-acid amide hydrolase 1 (Homo sapiens, UniProt O00519); assay: Inhibition of human FAAH1 expressed in HEK293 cell membrane-enriched lysate using AMC arachidonyl amide as substrate preincubated for 50 mins followed by substrate addition measured after 4 hrs by fluorescence analysis
T2 sequence (O00519 whole entry): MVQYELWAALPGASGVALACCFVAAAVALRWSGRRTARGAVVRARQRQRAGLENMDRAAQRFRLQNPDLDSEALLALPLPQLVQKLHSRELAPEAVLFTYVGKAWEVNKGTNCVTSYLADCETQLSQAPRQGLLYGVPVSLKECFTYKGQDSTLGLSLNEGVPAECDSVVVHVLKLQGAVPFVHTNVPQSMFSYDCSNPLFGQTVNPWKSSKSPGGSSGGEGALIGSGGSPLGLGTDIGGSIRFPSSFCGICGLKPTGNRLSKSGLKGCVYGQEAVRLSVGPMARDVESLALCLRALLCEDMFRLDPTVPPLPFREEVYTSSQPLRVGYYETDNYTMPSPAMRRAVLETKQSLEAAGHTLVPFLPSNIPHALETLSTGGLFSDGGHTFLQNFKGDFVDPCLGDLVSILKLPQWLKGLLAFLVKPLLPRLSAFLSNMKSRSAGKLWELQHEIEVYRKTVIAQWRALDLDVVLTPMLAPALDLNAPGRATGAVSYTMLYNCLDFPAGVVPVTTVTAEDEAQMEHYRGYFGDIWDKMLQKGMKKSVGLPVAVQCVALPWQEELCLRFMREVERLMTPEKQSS
Summary of the method: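 Membrane-enriched lysate (2,5 μg) from HEK293 cells stably expressing human FAAH-1, pre-incubated 50 min with compound or 2,5% DMSO vehicle in 50 mM Tris-HCl pH 7.4, 0.05% fatty acid-free BSA. Then 1 μM AMC arachidonyl amide added, 4 h at 37 °C.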

D(3) dopamine receptor [3] = target: T1, D(3) dopamine receptor; assay: Agonist activity at recombinant human dopamine D3 receptor expressed in CHO-K1 cells assessed as […] in cAMP accumulation after 30 mins by HTRF assay; assay type: functional, cell-based
D(2) dopamine receptor [4] = target: T3, D(2) dopamine receptor (Homo sapiens, UniProt P14416); assay: Agonist activity at human dopamine D2 receptor-short expressed in CHO-K1 cells assessed as reduction in adenylyl cyclase activator NKH 477 induced cAMP accumulation preincubated for 10 mins followed by NKH 477 addition by HTRF assay; assay type: functional, cell-based
D(2) dopamine receptor [5] = target: T3, D(2) dopamine receptor; assay: Agonist activity at human dopamine D2 receptor-short expressed in CHO-K1 cells assessed as reduction in adenylyl cyclase activator NKH 477 induced cAMP accumulation preincubated for 10 mins followed by NKH 477 addition by HTRF assay relative to dopamine; assay type: functional, cell-based
Homo sapiens = organism: Homo sapiens; assay: Ratio of EC50 for human dopamine D2 receptor-short expressed in CHO-K1 cells to EC50 for recombinant human dopamine D3 receptor expressed in CHO-K1 cells; assay type: cell-based
[6] = Cmax in Sprague-Dawley rat plasma at 10 mg/kg, po by UPLC-MS analysis; assay type: ADME, organism-based; design: dose 10 mg/kg, route oral
Summary of the method: (§1)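 Cannulated male Sprague-Dawley rats (175–200 g), three per dose, dosed IV at 3 mg/kg or PO at 10 mg/kg in PEG400/Tween 80/saline 10/10/80. Blood taken IV at 0–240 min and PO at 0–1440 min. Plasma extracted with cold acetonitrile plus internal standard and analysed by UPLC-MS/MS against a 1 nM–10 μM calibration. PK parameters derived from time/concentration profiles.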

[7] = Half life in rat plasma at 2 uM by UPLC-MS analysis; assay type: ADME, cell-free
Summary of the method: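 Compound at 2 μM final in rat plasma with 5% DMSO, incubated at 37 °C. Samples taken at 0, 5, 15, 30, 60 and 120 min and quenched in cold acetonitrile with internal standard.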

[8] = AUC in Sprague-Dawley rat brain at 10 mg/kg, po by UPLC-MS analysis; assay type: ADME, organism-based
Summary of the method: (§2)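 Male Sprague-Dawley rats, three per time point, dosed orally at 10 mg/kg in PEG400/Tween 80/saline 10/10/80. Brains taken at 1 h and 4 h, homogenized in RIPA buffer and extracted with cold acetonitrile plus internal standard. Compound quantified by UPLC-MS/MS; protein measured by BCA.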

[9] = Elimination half life in Sprague-Dawley rat plasma at 3 mg/kg, iv by UPLC-MS analysis; assay type: ADME, organism-based; conditions: read-out: beta t1/2; summary of the method: as §1
[10] = Cmax in Sprague-Dawley rat plasma at 3 mg/kg, iv by UPLC-MS analysis; assay type: ADME, organism-based; design: dose 3 mg/kg, route intravenous; summary of the method: as §1
[11] = target: T4, 5-hydroxytryptamine receptor 1A (Homo sapiens) (UniProt P08908); assay: Displacement of [3H]8-OH-DPAT from human 5HT-1A receptor expressed in Sf9 insect cells at 100 nM after 60 mins by scintillation counting
T4 sequence (whole entry): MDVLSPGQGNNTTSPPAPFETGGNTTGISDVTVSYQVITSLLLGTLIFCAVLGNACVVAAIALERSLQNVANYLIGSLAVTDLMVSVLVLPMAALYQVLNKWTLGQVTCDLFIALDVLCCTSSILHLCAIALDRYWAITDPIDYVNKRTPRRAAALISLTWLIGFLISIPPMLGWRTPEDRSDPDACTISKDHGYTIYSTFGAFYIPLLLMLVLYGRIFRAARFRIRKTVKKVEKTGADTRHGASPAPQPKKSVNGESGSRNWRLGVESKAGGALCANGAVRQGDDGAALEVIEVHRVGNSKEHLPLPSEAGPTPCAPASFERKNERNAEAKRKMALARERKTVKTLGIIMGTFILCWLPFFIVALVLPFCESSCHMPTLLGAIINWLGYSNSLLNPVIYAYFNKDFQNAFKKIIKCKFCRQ

[12] = Oral bioavailability in Sprague-Dawley rat […] at 10 mg/kg by UPLC-MS analysis; assay type: ADME, organism-based
[13] = target: T5, Monoglyceride lipase (Homo sapiens) (UniProt Q99685); assay: Irreversible inhibition of human MAGL after 1 hr by LC-MS/MS analysis
T5 sequence (whole entry): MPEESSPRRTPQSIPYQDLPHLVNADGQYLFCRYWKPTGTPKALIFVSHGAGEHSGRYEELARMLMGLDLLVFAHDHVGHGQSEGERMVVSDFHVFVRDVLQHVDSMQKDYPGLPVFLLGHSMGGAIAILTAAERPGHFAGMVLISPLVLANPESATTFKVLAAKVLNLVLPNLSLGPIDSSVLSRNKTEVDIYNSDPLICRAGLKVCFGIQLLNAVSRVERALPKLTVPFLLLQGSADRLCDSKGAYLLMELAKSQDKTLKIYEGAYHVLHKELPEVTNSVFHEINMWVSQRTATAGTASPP

[14] = Volume of distribution in Sprague-Dawley rat plasma at 3 mg/kg, iv by UPLC-MS analysis; assay type: ADME, organism-based; summary of the method: as §1
Brain = assay: Total drug uptake in Sprague-Dawley rat brain at 10 mg/kg, po by UPLC-MS analysis; assay type: ADME, organism-based; conditions: in vivo, read-out: Drug uptake; summary of the method: as §2
[15] = Clearance in Sprague-Dawley rat plasma at 3 mg/kg, iv by UPLC-MS analysis; assay type: ADME, organism-based; summary of the method: as §1
[16] = Tmax in Sprague-Dawley rat plasma at 3 mg/kg, iv by UPLC-MS analysis; assay type: ADME, organism-based; summary of the method: as §1
[17] = target: 5-hydroxytryptamine receptor 1B (Rattus norvegicus) (UniProt P28564); assay: Displacement of [125I]CYP from 5HT-1B receptor in OFA rat cortical membranes at 10 to 100 nM after 90 mins by scintillation counting; assay type: cell membranes
[18] = Half life in rat liver microsomes at […] by UPLC-MS analysis; assay type: ADME, microsome
[19] = target: Beta-2 adrenergic receptor (Homo sapiens) (UniProt P07550); assay: Displacement of [3H](-)CGP12177 from beta2 adrenergic receptor (unknown origin) at 10 to 100 nM by scintillation counting
[20] = Tmax in Sprague-Dawley rat brain at 10 mg/kg, po by UPLC-MS analysis; assay type: ADME, organism-based; summary of the method: as §2
[21] = Cmax in Sprague-Dawley rat brain at 10 mg/kg, po by UPLC-MS analysis; assay type: ADME, organism-based; design: dose 10 mg/kg, route oral; summary of the method: as §2
[22] = target: Beta-1 adrenergic receptor (Homo sapiens) (UniProt P08588); assay: Displacement of [3H](-)CGP12177 from human beta1 adrenergic receptor expressed in HEK293 cells at 10 to 100 nM after 45 mins by scintillation counting; assay type: cell-based
Chain of Beta-1 adrenergic receptor (Homo sapiens) (P08588 whole entry, looked up): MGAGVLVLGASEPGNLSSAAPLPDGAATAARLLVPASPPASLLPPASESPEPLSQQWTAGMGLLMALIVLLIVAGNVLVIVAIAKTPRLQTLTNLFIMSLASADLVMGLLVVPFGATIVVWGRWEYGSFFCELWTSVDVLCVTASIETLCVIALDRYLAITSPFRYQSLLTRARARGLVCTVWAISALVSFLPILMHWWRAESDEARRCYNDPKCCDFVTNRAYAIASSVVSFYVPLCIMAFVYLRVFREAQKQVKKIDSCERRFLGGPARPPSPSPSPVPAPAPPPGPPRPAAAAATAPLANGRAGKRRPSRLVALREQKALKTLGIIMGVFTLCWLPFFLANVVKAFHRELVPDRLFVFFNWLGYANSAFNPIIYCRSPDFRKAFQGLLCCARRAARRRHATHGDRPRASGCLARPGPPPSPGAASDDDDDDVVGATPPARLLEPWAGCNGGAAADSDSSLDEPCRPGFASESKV

T3 sequence (P14416 whole entry): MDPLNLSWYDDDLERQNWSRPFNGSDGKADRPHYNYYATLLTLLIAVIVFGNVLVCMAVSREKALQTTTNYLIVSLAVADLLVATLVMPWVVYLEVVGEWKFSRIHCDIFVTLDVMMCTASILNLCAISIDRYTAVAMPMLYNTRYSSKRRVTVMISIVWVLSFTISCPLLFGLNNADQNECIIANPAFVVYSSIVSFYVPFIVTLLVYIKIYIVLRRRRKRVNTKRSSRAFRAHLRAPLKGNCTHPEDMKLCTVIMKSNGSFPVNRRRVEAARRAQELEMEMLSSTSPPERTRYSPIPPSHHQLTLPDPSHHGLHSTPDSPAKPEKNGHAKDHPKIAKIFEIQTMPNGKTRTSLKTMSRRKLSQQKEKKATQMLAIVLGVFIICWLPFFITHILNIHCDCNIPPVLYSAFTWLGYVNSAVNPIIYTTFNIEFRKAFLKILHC
T1 sequence (P35462 whole entry): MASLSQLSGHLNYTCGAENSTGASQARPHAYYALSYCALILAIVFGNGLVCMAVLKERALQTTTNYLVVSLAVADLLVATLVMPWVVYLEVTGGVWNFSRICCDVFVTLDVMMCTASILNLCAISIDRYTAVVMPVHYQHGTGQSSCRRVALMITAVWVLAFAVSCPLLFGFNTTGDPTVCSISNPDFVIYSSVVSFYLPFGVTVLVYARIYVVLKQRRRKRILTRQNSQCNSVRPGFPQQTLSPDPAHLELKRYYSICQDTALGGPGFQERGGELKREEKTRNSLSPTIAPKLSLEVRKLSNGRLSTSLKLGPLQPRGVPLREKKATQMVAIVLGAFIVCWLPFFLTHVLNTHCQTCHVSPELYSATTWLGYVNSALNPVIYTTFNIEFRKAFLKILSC
Chain of Beta-2 adrenergic receptor (Homo sapiens) (P07550 whole entry, looked up): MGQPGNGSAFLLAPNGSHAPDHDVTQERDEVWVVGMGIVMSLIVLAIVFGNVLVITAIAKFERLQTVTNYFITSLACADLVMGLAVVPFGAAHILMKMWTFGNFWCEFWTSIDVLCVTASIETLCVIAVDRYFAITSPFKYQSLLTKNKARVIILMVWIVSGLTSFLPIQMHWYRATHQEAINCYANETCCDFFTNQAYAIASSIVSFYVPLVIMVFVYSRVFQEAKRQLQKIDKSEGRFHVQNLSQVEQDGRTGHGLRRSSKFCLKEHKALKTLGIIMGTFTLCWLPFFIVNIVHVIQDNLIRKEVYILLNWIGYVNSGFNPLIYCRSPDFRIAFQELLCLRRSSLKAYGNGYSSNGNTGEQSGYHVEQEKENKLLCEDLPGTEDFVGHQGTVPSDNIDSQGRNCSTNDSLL
Chain of 5-hydroxytryptamine receptor 1B (Rattus norvegicus) (P28564 whole entry): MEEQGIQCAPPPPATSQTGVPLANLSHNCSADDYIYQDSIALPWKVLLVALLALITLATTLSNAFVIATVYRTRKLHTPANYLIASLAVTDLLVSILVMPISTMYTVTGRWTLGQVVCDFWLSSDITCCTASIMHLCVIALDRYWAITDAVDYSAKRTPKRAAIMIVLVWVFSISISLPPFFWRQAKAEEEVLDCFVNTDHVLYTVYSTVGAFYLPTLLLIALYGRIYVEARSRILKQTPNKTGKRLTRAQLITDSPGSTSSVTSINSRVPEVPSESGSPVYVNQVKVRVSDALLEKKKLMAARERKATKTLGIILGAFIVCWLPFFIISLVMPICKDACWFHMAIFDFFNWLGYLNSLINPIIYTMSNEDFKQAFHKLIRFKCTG

In the case of `O=C(NCCCCN1CCN(c2ccccc2C(F)(F)F)CC1)Oc1ccc(-c2ccccc2)cc1`, the Efficacy (D(3) dopamine receptor [1]) is reported as > 90%, the IC50 [2] is reported as 20.7 nM and the EC50 (D(3) dopamine receptor [3]) is reported as 1200 nM.

For `O=C(NCCCCN1CCN(c2cccc(Cl)c2Cl)CC1)Oc1ccc2c(c1)[nH]c1ccccc12`, the Efficacy (D(3) dopamine receptor [1]) was > 90%.

Work on `NC(=O)c1cccc(-c2ccc(OC(=O)NCCCCN3CCN(c4cccc(Cl)c4Cl)CC3)cc2F)c1` yielded an Efficacy (D(3) dopamine receptor [1]) of 74%, an EC50 (D(2) dopamine receptor [4]) of 13.7 nM and an IC50 [2] of 1 nM. It also gave an Efficacy (D(2) dopamine receptor [5]) of 40.4%.

In the case of `O=C(NCCCN1CCN(c2cccc(Cl)c2Cl)CC1)Oc1ccc2c(c1)[nH]c1ccccc12`, the Efficacy (D(3) dopamine receptor [1]) is reported as > 90%.

In the case of `COc1ccccc1N1CCN(CCCCNC(=O)Oc2ccc3c(c2)[nH]c2ccccc23)CC1`, the Efficacy (D(3) dopamine receptor [1]) is reported as 66%, the EC50 (D(2) dopamine receptor [4]) is reported as 57.9 nM and the Efficacy (D(2) dopamine receptor [5]) is reported as 44%. The Ratio EC50 (Homo sapiens) was 4.8.

With `NC(=O)c1cccc(-c2ccc(OC(=O)NCCCCN3CCN(c4ccccc4C(F)(F)F)CC3)cc2)c1` the Activity (D(2) dopamine receptor [4]) was “inactive”.

In the case of `COc1cc(OC(=O)NCCCCN2CCN(c3cccc(Cl)c3Cl)CC2)ccc1-c1ccccc1`, the Efficacy (D(3) dopamine receptor [1]) is reported as 32%, the IC50 [2] is reported as 4.3 nM and the EC50 (D(3) dopamine receptor [3]) is reported as 1.66 nM.

Work on `Cl.O=C(NCCCCN1CCN(c2cccc(Cl)c2Cl)CC1)Oc1ccc(-c2ccccc2)cc1` yielded a Cmax [6] of 54 ng/mL, a half-life at 2 µM [7] of 97 min and an AUC [8] of 1.41 ng·h/mL. For the same compound, the half-life [9] was 145 min, the Cmax [10] was 500 ng/mL and the inhibition [11] was 60.4%. For the same compound, the bioavailability [12] was 21%, the inhibition [13] was “inactive” and the Vd [14] was 23.7 L/kg. For the same compound, the concentration (Brain) was 391 nM, the clearance [15] was 110 mL/min/kg and the Tmax [16] was 5 min. For the same compound, the inhibition [17] was “inactive”, the half-life at […] [18] was > 60 min and the inhibition [19] was “inactive”. For the same compound, the Tmax [20] was 4 h, the Cmax [21] was 37 ng/mL and the inhibition [22] was “inactive”.

Compound `NC(=O)c1cccc(-c2ccc(OC(=O)NCCCCN3CCN(c4ccccc4)CC3)cc2)c1` has an Efficacy (D(3) dopamine receptor [1]) of 88%.
